ChEMBL document CHEMBL1128226, “Phosphinyl acid-based bisubstrate analog inhibitors of Ras farnesyl protein transferase” (J Med Chem, 1995)

Experiments:
[1] = target: T1, Protein farnesyltransferase (Homo sapiens, UniProt P49354+P49356); experiment: Inhibition of Ras Farnesyltransferase from pig brain; parameters: species or system Sus scrofa; conditions: target entry is the homologue from another species; read-out: I50
In short: (§1)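 Pig brain FPT purified about 2000-fold over crude cytosol. Reaction contains 1 μM [3H]FPP, 7 μM recombinant p21 H-Ras (E. coli, partially purified), 25 mM MgCl2, 10 mM DTT and 100 mM HEPES 7.4, with inhibitor usually 360 to 0.02 μM. Run 1 h at 37 °C, then SDS/TCA precipitation, filtration and scintillation counting. Triplicate points; IC50 from % control vs log concentration; each compound tested at least twice.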

[2] = target: Geranylgeranyl transferase type I (Homo sapiens, UniProt P49354+P53609); experiment: Inhibition of Geranylgeranyl transferase type I from porcine brain tissue; parameters: species or system Sus scrofa; conditions: target entry is the homologue from another species; read-out: I50
In short: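 Porcine brain GGT-I, partially purified; substrates 12 μM bacterially expressed p21 rasCVLL and 0.5 μM [3H]GGPP (19.3 Ci/mmol), with 10 mM DTT, 5 mM MgCl2, 5 μM ZnCl2, 100 mM HEPES pH 7.4. Incubated 1 h at 37 °C. Protein precipitated with SDS/TCA, filtered, radioactivity counted. Triplicates, SEM reported; IC50 determined.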

[3] = target: T1, Protein farnesyltransferase; experiment: Inhibition of Ras Farnesyltransferase obtained from pig brain; 'a' indicates prodrug; parameters: species or system Sus scrofa; conditions: target entry is the homologue from another species; in short: as §1
[4] = test system: Geranylgeranyl transferase type I (Sus scrofa); experiment: Inhibition of Geranylgeranyl transferase type I from porcine brain tissue; 'a' indicates prodrug
[5] = target: T1, Protein farnesyltransferase; experiment: Inhibition of Ras Farnesyltransferase enzyme from pig brain; parameters: species or system Sus scrofa; conditions: target entry is the homologue from another species; read-out: I50; in short: as §1

Compound	IC50 [1] [µM]	IC50 [2] [µM]	I50 [3]	I50 [4]	IC50 [5] [µM]
CSCC[C@H](NC(=O)[C@@H](NC(=O)[C@@H](NC(=O)CCP(=O)(O)C/C=C(\C)CC/C=C(\C)CCC=C(C)C)C(C)C)C(C)C)C(=O)O	0.006	21	–	–	–
COC(=O)[C@H](CCSC)NC(=O)[C@@H](NC(=O)[C@@H](NC(=O)CCP(=O)(O)C/C=C(\C)CC/C=C(\C)CCC=C(C)C)C(C)C)C(C)C	–	–	Prepared and evaluated as prodrugs	Prepared and evaluated as prodrugs	–
CC(C)=CCC/C(C)=C/CC/C(C)=C/CP(=O)(O)OCC(=O)N[C@H](C(=O)N[C@@H](CC(C)C)C(=O)N[C@@H](CO)C(=O)O)C(C)C	–	59	–	–	0.06

Next, values leading:

IC50 [1] [µM]	IC50 [2] [µM]	I50 [3]	I50 [4]	IC50 [5] [µM]	Compound
–	–	Prepared and evaluated as prodrugs	Prepared and evaluated as prodrugs	–	COC(=O)[C@H](CCSC)NC(=O)[C@@H](NC(=O)[C@@H](NC(=O)COP(=O)(O)C/C=C(\C)CC/C=C(\C)CCC=C(C)C)C(C)C)C(C)C
–	10	–	–	0.0062	CSCC[C@H](NC(=O)[C@@H](NC(=O)[C@@H](NC(=O)COP(=O)(O)C/C=C(\C)CC/C=C(\C)CCC=C(C)C)C(C)C)C(C)C)C(=O)O
